Results of several laboratories.
Compare with care: the assays were run in different laboratories.
Target: Calcium/calmodulin-dependent protein kinase type II subunit gamma (CAMK2G, Homo sapiens, UniProt Q13555)

| Compound | read-out | mode | method | tested at | measurement | value |
| --- | --- | --- | --- | --- | --- | --- |
| CNCc1ccccc1-c1csc([C@H](C)Nc2nc(C)nc3cc(OC)c(OC)cc23)c1 | cell-free assay |  | competition with immobilised ligand | 1 µM | remaining binding | 90% |
| CCCS(=O)(=O)Nc1ccc(F)c(C(=O)c2c[nH]c3ncc(-c4ccc(Cl)cc4)cc23)c1F | enzyme activity | inhibitor |  | 1 µM | inhibition | < 10% |
| O=C1NC(=O)c2cc(Nc3ccc(F)cc3)c(Nc3ccc(F)cc3)cc21 | cell-free assay |  |  | 0.5 µM | remaining signal | 101% |
| Cc1cc(NC(=O)c2cccc3cc(-c4cccc5[nH]nc(N)c45)ccc23)ccc1F | enzyme activity | inhibitor |  | 0.1 µM | activity vs control | 106% |
| CS(=O)(=O)c1cc(C2(NC(=O)c3cncc4c3cnn4-c3ccc(F)cc3)CC2)ccn1 | cell-free assay |  | competition with immobilised ligand | 1 µM | remaining binding | 72% |
| COc1cc(Cl)c(C(=O)N[C@@H](CN[C@H]2CC[C@@H](N)CC2)Cc2ccc(C#N)cc2)cc1-c1ccc(CN[C@H](C)c2ccc(C)cc2)o1 | enzyme activity | inhibitor |  | 1 µM | remaining activity | 87% |
| COc1ccc2c(O[C@@H]3C[C@H]4C(=O)N[C@]5(C(=O)O)CC5/C=C\CCCCC[C@H](NC(=O)OC5CCCC5)C(=O)N4C3)cc(-c3csc(NC(=O)C(C)C)n3)nc2c1C (some centres unmarked) | cell-free assay |  | competition with immobilised ligand | 1 µM | remaining binding | 100% |
| CNC(=O)c1cc(Oc2ccc(NC(=O)Nc3ccc(Cl)c(C(F)(F)F)c3)cc2)ccn1 | cell-free assay |  |  | 10 µM | inhibition | 78% |
| Nc1ncnc2occ(-c3ccc(NC(=O)Nc4cc(C(F)(F)F)ccc4F)cc3)c12 | cell-free assay |  |  | 20 µM | remaining signal | 71% |
| O=C(Nc1nccs1)C(c1cc(F)ccc1O)N1Cc2ccccc2C1=O (centres unmarked) | enzyme activity | inhibitor |  | 1 µM | inhibition | 9% |
| O=C(NC[C@@H]1[C@H]2CN(C(=O)OCc3cc(C(F)(F)F)cc(C(F)(F)F)c3)C[C@@H]12)c1ccc2[nH]nnc2c1 | cell-free assay |  | competition with immobilised ligand | 1 µM | remaining binding | 85% |
| N#CCCc1ccc2c(c1)-c1[nH]c3ccc([N+](=O)[O-])cc3c1CC(=O)N2 | cell-free assay |  |  | 0.5 µM | remaining signal | 66% |
| C[C@@H]1CN(c2cc(-c3nn(C)c4ccc(OC5(C)CC5)cc34)ncn2)C[C@H](C)O1 | cell-free assay |  | competition with immobilised ligand | 1 µM | remaining binding | 90% |
| O=C(Nc1cnn(-c2csc(C(=O)NC3COC3)c2)c1)Nc1ccccc1Cl | enzyme activity | inhibitor |  | 5 µM | remaining activity | 96.4% |
| CC(C)(C)c1nc2c(s1)c1nc(N)ncc1c1ccc(NS(=O)(=O)c3c(F)cccc3F)c(F)c12 | enzyme activity | inhibitor | radiometric | 1 µM | remaining activity | 118% |
| O=C1CCc2cc(Nc3cc(OC4CCOCC4)c([N+](=O)[O-])cc3Cl)ccc2N1 | cell-free assay |  | competition with immobilised ligand | 1 µM | remaining binding | 100% |
| CCN(CC)c1ccc(C2=NNC(=O)CC2C)cc1[N+](=O)[O-] (centres unmarked) | enzyme activity | inhibitor |  | 10 µM | remaining activity | 119% |
| CCCOc1ccc(OC)c(F)c1C(=O)c1ccc(C(=O)N[C@@H]2CNC[C@H]2NC(=O)c2ccc3[nH]ncc3c2)cc1 | enzyme activity | inhibitor |  | 10 µM | remaining activity | 79% |
| Cc1ccc(C(=O)NCc2ccsc2)cc1C#Cc1cn(C(C)C)c2ncnc(N)c12 | enzyme activity | inhibitor |  | 1 µM | activity vs control | 101% |
| CC(C)(O)[C@H]1CC[C@H](Nc2ccc3ncc(-c4cccc(C(F)(F)F)c4)n3n2)CC1 | enzyme activity | inhibitor |  | 1 µM | remaining activity | 95.1% |
